According to ChEMBL document CHEMBL2412970, “Synthesis and anticancer activity of 2,4-disubstituted furo[3,2-b]indole derivatives” (Eur J Med Chem, 2013):
Activity calls are given as the source filed them. The rule behind the calls is not given here.

Experiments:
[1] = tested on: Hs-578T; experiment: Cytotoxicity against human Hs578T cells after 48 hrs by sulforhodamine B assay; assay type: functional
[2] = tested on: Malme-3M; experiment: Cytotoxicity against human MALME-3M cells after 48 hrs by sulforhodamine B assay; assay type: functional
[3] = Cytotoxicity against human H460 cells after 48 hrs by MTT assay; assay type: functional, cell-based; settings: NCI-H460, 48 h
Summary of the method: (§1)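 Cells were treated with a range of concentrations for 48 h. Viability was read by MTT: formazan was dissolved in DMSO and absorbance read at 570 nm. Untreated or 0.1% DMSO cells served as control. Data are mean from three independent experiments. HL-60, H460 and COLO 205 were kept in RPMI-1640 with 10% FBS and penicillin/streptomycin.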

[4] = tested on: MDA-MB-231; experiment: Cytotoxicity against human MDA-MB-231 cells after 48 hrs by sulforhodamine B assay; assay type: functional; settings: MDA-MB-231, 48 h
[5] = tested on: A498; experiment: Induction of apoptosis in human A498 cells assessed as late apoptotic cells at 0.5 uM after 12 hrs by AnnexinV/FITC-propidium iodide staining-based flow cytometry (reference value: 9.6%); assay type: functional
Summary of the method: (§2)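 Flow cytometry with annexin V-FITC/PI double labeling of A498 cells treated for 12, 24, 36 or 48 h; untreated cells served as the 0 h control. Stained in binding buffer for 15 min at room temperature in the dark, with more binding buffer added just before analysis. Annexin V+/PI− (Q4) counted as early apoptotic and annexin V+/PI+ (Q2) as late apoptotic.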

[6] = tested on: HL-60(TB); experiment: Cytotoxicity against human HL-60(TB) cells after 48 hrs by sulforhodamine B assay; assay type: functional; settings: HL-60, 48 h
[7] = tested on: A498; experiment: Induction of apoptosis in human A498 cells assessed as late apoptotic cells at 0.5 uM after 48 hrs by AnnexinV/FITC-propidium iodide staining-based flow cytometry (reference value: 9.6%); assay type: functional; summary of the method: as §2
[8] = tested on: IGROV-1; experiment: Cytotoxicity against human IGROV1 cells after 48 hrs by sulforhodamine B assay; assay type: functional; settings: IGROV-1, 48 h
[9] = tested on: KM12; experiment: Cytotoxicity against human KM12 cells after 48 hrs by sulforhodamine B assay; assay type: functional; settings: KM12, 48 h
[10] = tested on: A498; experiment: Induction of apoptosis in human A498 cells assessed as increase in Apaf-1 level at 0.5 uM after 6 to 48 hrs by Western blotting analysis; assay type: functional, cell-based
Summary of the method: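 A498 cells exposed for 6, 12, 24, 36 or 48 h, then washed in PBS and lysed. Lysates were held on ice for 30 min and spun at 12 000g for 20 min. Supernatant protein was measured by Bradford assay, run on 10% SDS-PAGE and transferred to nitrocellulose. Blots were probed for AIF, Endo G, Apaf-1, cytochrome c, caspase 9 and caspase 3, with β-actin as loading control; n = 3 independent experiments.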

[11] = tested on: A498; experiment: Induction of cell cycle arrest at G2/M phase in human A498 cells assessed as increase in CDK1 expression at 0.5 uM after 6 hrs by Western blotting analysis; assay type: functional, cell-based
Summary of the method: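 A498 cells exposed to 0.5 µM for 6, 12, 24, 36 or 48 h, then lysed on ice 30 min and spun 12 000g 20 min. Protein measured by Bradford; 20 µg per lane run on 10% SDS-PAGE, transferred to nitrocellulose, probed for cyclin B1 and CDK1, β-actin as loading control; n = 3 independent experiments.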

[12] = tested on: HOP-62; experiment: Cytotoxicity against human HOP62 cells after 48 hrs by sulforhodamine B assay; assay type: functional; settings: HOP-62, 48 h
[13] = tested on: A498; experiment: Cell cycle arrest in human A498 cells assessed as accumulation at S phase at 0.5 uM after 36 hrs by propidium iodide staining-based flow cytometry (reference value: 15.92 +/- 0.03%); assay type: functional
[14] = tested on: SNB-19; experiment: Cytotoxicity against human SNB19 cells after 48 hrs by sulforhodamine B assay; assay type: functional; settings: SNB-19, 48 h
[15] = tested on: NCI-H23; experiment: Cytotoxicity against human NCI-H23 cells after 48 hrs by sulforhodamine B assay; assay type: functional; settings: NCI-H23, 48 h
[16] = tested on: RXF 393; experiment: Cytotoxicity against human RXF393 cells after 48 hrs by sulforhodamine B assay; assay type: functional; settings: RXF 393, 48 h
[17] = tested on: A498; experiment: Induction of apoptosis in human A498 cells assessed as late apoptotic cells at 0.5 uM after 24 hrs by AnnexinV/FITC-propidium iodide staining-based flow cytometry (reference value: 9.6%); assay type: functional; summary of the method: as §2
[18] = tested on: SK-MEL-28; experiment: Cytotoxicity against human SK-MEL-28 cells after 48 hrs by sulforhodamine B assay; assay type: functional; settings: SK-MEL-28, 48 h
[19] = tested on: COLO 205; experiment: Cytotoxicity against human COLO205 cells after 48 hrs by sulforhodamine B assay; assay type: functional; settings: COLO 205, 48 h
[20] = tested on: SF-539; experiment: Cytotoxicity against human SF539 cells after 48 hrs by sulforhodamine B assay; assay type: functional; settings: SF-539, 48 h
[21] = tested on: A498; experiment: Cell cycle arrest in human A498 cells assessed as accumulation at G0/G1 phase at 0.5 uM after 24 hrs by propidium iodide staining-based flow cytometry (reference value: 78.70 +/- 0.02%); assay type: functional
[22] = tested on: A498; experiment: Induction of apoptosis in human A498 cells assessed as early apoptotic cells at 0.5 uM after 12 hrs by AnnexinV/FITC-propidium iodide staining-based flow cytometry (reference value: 3.9%); assay type: functional
[23] = tested on: K562; experiment: Cytotoxicity against human K562 cells after 48 hrs by sulforhodamine B assay; assay type: functional; settings: K562, 48 h
[24] = tested on: 786-0; experiment: Cytotoxicity against human 786-0 cells after 48 hrs by sulforhodamine B assay; assay type: functional; settings: 786-0, 48 h
[25] = tested on: OVCAR-5; experiment: Cytotoxicity against human OVCAR5 cells after 48 hrs by sulforhodamine B assay; assay type: functional; settings: OVCAR-5, 48 h
[26] = tested on: A498; experiment: Induction of apoptosis in human A498 cells assessed as early apoptotic cells at 0.5 uM after 36 hrs by AnnexinV/FITC-propidium iodide staining-based flow cytometry (reference value: 3.9%); assay type: functional
[27] = tested on: HL-60; experiment: Cytotoxicity against human HL60 cells after 48 hrs by MTT assay; assay type: functional, cell-based; settings: HL-60, 48 h; summary of the method: as §1
[28] = tested on: A498; experiment: Induction of apoptosis in human A498 cells assessed as early apoptotic cells at 0.5 uM after 48 hrs by AnnexinV/FITC-propidium iodide staining-based flow cytometry (reference value: 3.9%); assay type: functional
[29] = read-out: pLC50 (the source's name) (converted)

With `OCc1ccc(Cn2c3ccccc3c3oc(CO)cc32)o1` the GI50 [1] was over 100 µM, the CC50 [1, 29] was over 100 µM and the TGI ([1]; read-out: pTGI) was over 100 µM. It also gave a GI50 [2] of over 100 µM, a CC50 [2, 29] of over 100 µM and a TGI ([2]; read-out: pTGI) of over 100 µM. The IC50 [3] was 74.1 µM, the GI50 [4] was 74.1 µM and the CC50 [4, 29] was over 100 µM. The TGI ([4]; read-out: pTGI) was over 100 µM, the Activity [5] was 10% and the GI50 [6] was over 100 µM. For the same molecule, the CC50 [6, 29] was over 100 µM, the TGI ([6]; read-out: pTGI) was over 100 µM and the Activity [7] was 21.2%. It also gave a GI50 [8] of 4.68 µM, a CC50 [8, 29] of over 100 µM and a TGI ([8]; read-out: pTGI) of over 100 µM. For the same molecule, the GI50 [9] was over 100 µM, the CC50 [9, 29] was over 100 µM and the TGI ([9]; read-out: pTGI) was over 100 µM. The Activity [10] was “Active”, the Activity [11] was “Active” and the GI50 [12] was over 100 µM. The CC50 [12, 29] was over 100 µM, the TGI ([12]; read-out: pTGI) was over 100 µM and the Activity [13] was 14.33%. It also gave a GI50 [14] of over 100 µM, a CC50 [14, 29] of over 100 µM and a TGI ([14]; read-out: pTGI) of over 100 µM. The GI50 [15] was over 100 µM, the CC50 [15, 29] was over 100 µM and the TGI ([15]; read-out: pTGI) was over 100 µM. It also gave a GI50 [16] of 75.9 µM, a CC50 [16, 29] of over 100 µM and a TGI ([16]; read-out: pTGI) of over 100 µM. For the same molecule, the Activity [17] was 15.6%, the GI50 [18] was over 100 µM and the CC50 [18, 29] was over 100 µM. It also gave a TGI ([18]; read-out: pTGI) of over 100 µM, a GI50 [19] of 61.7 µM and a CC50 [19, 29] of over 100 µM. The TGI ([19]; read-out: pTGI) was over 100 µM, the GI50 [20] was over 100 µM and the CC50 [20, 29] was over 100 µM. It also gave a TGI ([20]; read-out: pTGI) of over 100 µM, an Activity [21] of 72.65% and an Activity [22] of 5%. For the same molecule, the GI50 [23] was 45.7 µM, the CC50 [23, 29] was over 100 µM and the TGI ([23]; read-out: pTGI) was over 100 µM. For the same molecule, the GI50 [24] was 50.1 µM, the CC50 [24, 29] was over 100 µM and the TGI ([24]; read-out: pTGI) was over 100 µM. The GI50 [25] was 0.331 µM, the TGI ([25]; read-out: pTGI (converted)) was 1.2 µM and the Activity [26] was 21.5%. It also gave an IC50 [27] of over 50 µM and an Activity [28] of 41%.
